From PubChem
H69AR inhibit: proliferation blockers of H69AR lung cancer cells, primary screen, cell-based, human, 86K library | AID 598, 2007 | hit rate 6% among 85,000 | viability, % at 10 µM | H69AR lung tumor viability, ATP luminescence, 72 h; stronger effect = lower value;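 active = viability at or below 40%; inactive = viability above 40%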;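 also: multidrug resistant small cell line overexpressing MRP-1 efflux transporter; 100% = mean luminescence of untreated control wells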
Lung fibro prol: antiproliferative effect on LL 47 fibroblasts – human, LL 47 cells, CellTiter-Glo luminescence, primary screen. LL 47 human lung fibroblast viability, ATP luminescence; stronger effect = lower value. viability, % at 10 µM. hit rate 1.1% among 85,000. AID 719, 2007;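 active = viability at or below 50% in the single dose screen; inactive = viability above 50%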;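 also: compound exposure lasted 72 h before the ATP readout; 100% = median luminescence of untreated cell-only wells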
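Test system: LL 47 human lung fibroblasts / Incubation: 72 h compound exposure at 37 °C after overnight plating / Technique: luminescent ATP detection, CellTiter-Glo / Compound dosing: 0.1% DMSO in all compound wells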
HUVEC prolif 384: inhibitors of HUVEC proliferation, primary screen, cell-based, 384-well; CellTiter-Glo luminescence, 72 h; stronger effect = lower value; viability, % at 10 µM (by protocol); hit rate 1.1% among 86,000; AID 648, 2007;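 active = viability at or below 30%; inactive = viability above 30%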;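 also: 100% = median luminescence of DMSO-only cell control wells on each plate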
Ecoli WT expand: growth inhibitors of wild-type E. coli, primary screen, strain BW25113, expanded library, OD600; AID 710, 2007; OD600 absorbance; growth inhibition, % at 100 µM; hit rate 0.15% among 98,000;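 active = growth inhibition above about 50% at one test dose, limit read from the data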;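 also: growth measured after 20 h incubation at 37 °C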
Jurkat tox 60K: cytotoxicity toward Jurkat T cells, primary screen, cytotoxicity control, cell-based, Jurkat E6.1, 60K MLSMR library; Jurkat E6.1 viability, ATP luminescence, 48 h; inhibition, % at 4 µM; hit rate 1.2% among 56,000; AID 463, 2006;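 active = inhibition above the mean inhibition of all tested compounds plus 3 SD, cut at about 28% in these data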
tolC growth inh: growth inhibitors of E. coli tolC mutant, primary screen, strain BW25113 ΔtolC::kan, 384-well | growth inhibition, % at 10 µM (by protocol) | hit rate 2.2% among 65,000 | OD615;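 active = growth inhibition at or above a cutoff equal to the mean over every tested compound plus 3 SD, cut at about 60% in these data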;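 also: growth measured after 20 h incubation at 37 °C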
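Test system: E. coli BW25113 ΔtolC::kan bacteria | Medium: Kanamycin-containing LB broth (50 µg/mL) | Dosing: One dose of 10 µM final | Times: 20 h incubation with compound, 37 °C | Detection: Optical density read at 615 nm | Read-out basis: Percent growth inhibition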
An asterisk follows results filed as active. Sampled rows, rich in hits. Any-hit rate of the full collection: about 6.4%.

What do the screens show for `Cc1cc(C(=O)Nc2c(C)cccc2C)n(-c2ccccc2)n1`?
H69AR inhibit: 86.8; Lung fibro prol: 101.5; HUVEC prolif 384: 121.3; Ecoli WT expand: -1.0

What do the screens show for `O=c1cc(N2CCc3ccccc3C2)[nH]c(=O)n1Cc1ccc(F)cc1`?
H69AR inhibit: 99.7; Lung fibro prol: 107.0; HUVEC prolif 384: 101.7; Ecoli WT expand: -2.0; Jurkat tox 60K: -1.4; tolC growth inh: -4.0

Results for COC(=O)CSc1nc(-c2cccs2)ccc1C#N ?
H69AR inhibit: 36.6*; Lung fibro prol: 96.2; HUVEC prolif 384: 99.7; Ecoli WT expand: -2.0; tolC growth inh: 16.5

How did Cc1ccc(Cl)cc1N1CCN(Cc2nc3c(c(=O)[nH]c(=O)n3C)n2CCc2ccccc2)CC1 do in these assays?
H69AR inhibit: 4.3*; Lung fibro prol: 17.7*; HUVEC prolif 384: 36.9; Jurkat tox 60K: 3.0; tolC growth inh: -14.7

How did CC1Cc2ccccc2N1C(=O)CSc1nnc2c(n1)[nH]c1ccc(F)cc12 (centres undefined) do in these assays?
H69AR inhibit: 37.5*; Lung fibro prol: 100.1; HUVEC prolif 384: 53.5

What do the screens show for `COc1ccc(C(O)c2nccn2Cc2ccccc2)cc1OC` (centres undefined)?
H69AR inhibit: 83.9; Lung fibro prol: 97.0; HUVEC prolif 384: 100.1; Ecoli WT expand: 8.0

What do the screens show for `CCn1ncc(C2=NOC(C(=O)NCc3ccc(Cl)cc3)C2)c1C` (centres undefined)?
H69AR inhibit: 37.0*; Lung fibro prol: 66.7; HUVEC prolif 384: 55.6; Ecoli WT expand: -2.0; Jurkat tox 60K: 92.0*; tolC growth inh: -2.6

How did CCOC(=O)c1ccc(NC(=O)CCc2nc(-c3ccc(C)cc3)no2)cc1 do in these assays?
H69AR inhibit: 83.6; Lung fibro prol: 95.4; HUVEC prolif 384: 29.7*; Ecoli WT expand: -11.0; Jurkat tox 60K: 14.1; tolC growth inh: 29.5

How did CCOc1ccc(-c2cc(CCCC(=O)Nc3cccc(OC)c3)no2)cc1 do in these assays?
H69AR inhibit: 22.8*; Lung fibro prol: 55.3; HUVEC prolif 384: 68.4; Ecoli WT expand: -3.0; Jurkat tox 60K: 90.6*; tolC growth inh: 7.7

How did COc1ccccc1-c1nn2c(-c3ccc(C(C)(C)C)cc3)nnc2s1 do in these assays?
H69AR inhibit: 94.4; Lung fibro prol: 95.3; HUVEC prolif 384: 25.3*; tolC growth inh: 11.0

How did O=c1c2ccccc2nc(SCc2nc3ccccc3s2)n1Cc1ccco1 do in these assays?
H69AR inhibit: 32.7*; Lung fibro prol: 59.5; HUVEC prolif 384: 41.8; Ecoli WT expand: -16.0; Jurkat tox 60K: 6.4; tolC growth inh: 8.4

How did CN(C)c1ccc(-c2nn3c(-c4cccnc4)nnc3s2)cc1 do in these assays?
H69AR inhibit: 78.0; Lung fibro prol: 93.3; HUVEC prolif 384: 97.1; Jurkat tox 60K: -3.2; tolC growth inh: -13.6

What do the screens show for `COc1ccc2[nH]c(=O)c(CNC3CCCCC3)cc2c1`?
H69AR inhibit: 106.0; Lung fibro prol: 101.8; HUVEC prolif 384: 93.6; Ecoli WT expand: 3.0; Jurkat tox 60K: 1.7; tolC growth inh: -18.9

Results for Nc1ccc(-c2nc3c(Cl)c(N)ccc3[nH]2)cc1 ?
H69AR inhibit: 21.0*; Lung fibro prol: 97.8; HUVEC prolif 384: 85.4; Ecoli WT expand: 3.0; Jurkat tox 60K: 4.0; tolC growth inh: -4.9

What do the screens show for `Cc1ccc(Nc2nc(-c3c(C)nc4ccccn34)cs2)cc1`?
Ecoli WT expand: -1.0

What do the screens show for `O=C(Nc1cccc(-c2nnc(-c3ccccc3)o2)c1)c1ccco1`?
H69AR inhibit: 15.4*; Lung fibro prol: 101.2; HUVEC prolif 384: 83.2; Jurkat tox 60K: 6.2; tolC growth inh: -21.5

Results for Oc1ccccc1-c1cc(C(F)(F)C(F)F)nc(-c2ccccc2)n1 ?
H69AR inhibit: 87.7; Lung fibro prol: 95.0; HUVEC prolif 384: 90.0; Ecoli WT expand: -7.0; Jurkat tox 60K: -1.3; tolC growth inh: -14.2

Results for Cc1sc2ncnc(NCc3ccccc3)c2c1C ?
H69AR inhibit: 76.7; Lung fibro prol: 87.3; HUVEC prolif 384: 67.5; Ecoli WT expand: 1.0

What do the screens show for `N#Cc1c(-c2ccc(Cl)cc2)ccn2nc(C3CCCCC3)nc12`?
H69AR inhibit: 31.3*; Lung fibro prol: 86.2; HUVEC prolif 384: 93.5; Ecoli WT expand: -9.0

How did CC(=O)NC(C)c1ccc(Cl)c(Cl)c1 (centres undefined) do in these assays?
H69AR inhibit: 100.4; Lung fibro prol: 106.7; HUVEC prolif 384: 97.8; Ecoli WT expand: 5.0; Jurkat tox 60K: -1.9; tolC growth inh: 0.3

How did O=C(c1cc(-c2ccccc2)nc2ccccc12)N1CCN(c2ccccn2)CC1 do in these assays?
H69AR inhibit: 57.7; Lung fibro prol: 94.6; HUVEC prolif 384: 86.3; Ecoli WT expand: -14.0; Jurkat tox 60K: -4.2; tolC growth inh: 25.0

Results for CN1CCN(c2ncnc3c2sc2nc(N4CCOCC4)c4c(c23)CCC4)CC1 ?
H69AR inhibit: 96.6; Lung fibro prol: 99.6; HUVEC prolif 384: 86.3

How did COc1ccc(C(=O)NCc2ccc(C)cc2)cc1S(=O)(=O)N1CCCc2ccccc21 do in these assays?
Ecoli WT expand: -16.0

Results for O=C(CN(c1ccc(F)cc1)S(=O)(=O)c1ccc2c(c1)OCCO2)Nc1ccc2c(c1)OCO2 ?
H69AR inhibit: 89.6; Lung fibro prol: 100.1; HUVEC prolif 384: 86.7; Ecoli WT expand: -8.0; Jurkat tox 60K: -1.5; tolC growth inh: 16.8

How did CCOc1ccc2nc(SCC(=O)N3CCCCCC3)c(C#N)cc2c1 do in these assays?
H69AR inhibit: 38.1*; HUVEC prolif 384: 91.4; Ecoli WT expand: -3.0; Jurkat tox 60K: 3.0; tolC growth inh: 5.3

Results for N#CC1=C(SCC(=O)c2ccc(Br)cc2)NC2=C(C(=O)CCC2)C1c1ccco1 (centres undefined) ?
H69AR inhibit: 16.7*; Lung fibro prol: 56.9; HUVEC prolif 384: 51.0; Ecoli WT expand: -13.0; tolC growth inh: 10.5

Results for CC(C)COC(=O)NCCOC(=O)Nc1cccc(Cl)c1 ?
H69AR inhibit: 89.1; HUVEC prolif 384: 94.0; Ecoli WT expand: 25.0; Jurkat tox 60K: -0.3; tolC growth inh: 89.0*

How did c1ccc(CNc2ncnc3c2cnn3-c2ccccc2)cc1 do in these assays?
H69AR inhibit: 25.9*; Lung fibro prol: 70.3; HUVEC prolif 384: 59.7; Ecoli WT expand: 1.0; Jurkat tox 60K: 85.1*; tolC growth inh: -3.2

What do the screens show for `COc1ccc2c(c1)C1(Nc3ccccc3-c3nc4ccccc4n31)C(=O)N2C` (centres undefined)?
H69AR inhibit: 36.8*; HUVEC prolif 384: 88.2; Ecoli WT expand: -10.0; Jurkat tox 60K: -0.8; tolC growth inh: -2.9

What do the screens show for `COc1ccc(O)c(-c2cc(C(F)(F)C(F)F)nc(-c3ccccc3)n2)c1`?
H69AR inhibit: 33.6*; Lung fibro prol: 94.4; HUVEC prolif 384: 80.1; Ecoli WT expand: -10.0

Results for Cc1oc(-c2ccc(Cl)cc2)nc1CN1CCC(C(=O)NCc2cccnc2)CC1 ?
H69AR inhibit: 93.8; Lung fibro prol: 102.6; HUVEC prolif 384: 102.8; Ecoli WT expand: -4.0; Jurkat tox 60K: 7.4; tolC growth inh: 3.4

What do the screens show for `N#Cc1c(NC(=O)CCC(=O)O)sc2c1CCCC2`?
H69AR inhibit: 97.6; Lung fibro prol: 92.1; HUVEC prolif 384: 103.8; Ecoli WT expand: -4.0; tolC growth inh: 1.5

What do the screens show for `O=C(Cc1cc(=O)[nH][nH]1)N/N=C/C(Cl)=C/c1ccccc1`?
Ecoli WT expand: -3.0
